Source: PubChem
hERG rescue: shields human hERG channel from block by proarrhythmic agents; CHO-hERG, FluxOR thallium flux, dofetilide IC70 present; activation (rescue from dofetilide block), less the hit threshold, % at 10 µM; 0.51% of 310,000 active;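 active = activation above the mean of controls blocked by dofetilide plus 5 SD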;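 also: thallium influx through hERG after potassium depolarization seen as dye fluorescence rise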
KCNK9 inh: human KCNK9 channel inhibition | Q9NPC2 | HEK293 KCNK9, FluxOR thallium flux fluorescence; stronger effect = lower value | B-score at 10 µM | 1.2% of 310,000 active | AID 488922;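 active = ratio B-score over 3 SD below the library mean, with starting fluorescence within 5 SD of its mean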;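 also: negative B-score means less thallium flux so channel inhibition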
KCNQ1 pot: human KCNQ1 channel potentiation or activation. P51787. CHO-K1 KCNQ1, thallium flux FluxOR fluorescence; stronger effect = higher value. B-score at 10 µM. 0.35% of 310,000 active;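 active = fluorescence ratio B-score, a plate-corrected score, at least three library SD, with initial intensity B-score within 5 SD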
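Assay system: CHO-K1 cells stably expressing KCNQ1; Medium: assay buffer with matched DMSO; Also added: K+/Tl+ depolarizing stimulus; Dosing: single dose; Timing: dye 90 min, compound 20 min, room temperature; Measured by: kinetic FluxOR thallium fluorescence, 10-s 1-Hz baseline, 110-s post-stimulus read; Read-out: peak-minus-minimum fluorescence over initial fluorescence, negative-control normalized, B-scored.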
KCC2 mod: modulates chloride dependent transport by human KCC2. Q9H2X9. KCC2 cells, thallium flux FluoZin-2 fluorescence. B-score of Tl+ flux slope (higher = more flux/activation; lower = inhibition) at 10 µM. 2.2% of 190,000 active;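 active = thallium flux slope and its plate-corrected score both differing from the plate sample mean at a set confidence after two filtering rounds, in either direction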;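 also: slope of fluorescence scaled to starting intensity during 10 to 20 s after thallium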
KCNQ1 block: human KCNQ1 channel inhibition; P51787; CHO-K1 KCNQ1, FluxOR thallium flux fluorescence; stronger effect = higher value; B-score at 10 µM; 1.3% of 310,000 active;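 active = compounds whose thallium flux B-score, printed positive for inhibition, exceeds three library SD while starting fluorescence stays within three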;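 also: channel opened by potassium depolarization with thallium stimulus after 20 min compound exposure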
KCNK3 block: human KCNK3 channel inhibition, primary screen; O14649; CHO-KCNK3 thallium flux, FluxOR fluorescence; stronger effect = lower value; B-score at 10 µM; 0.84% of 340,000 active;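 active = B-score under library mean minus 4 SD, starting fluorescence ratio at most library mean plus 5 SD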;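 also: more negative B-score means stronger inhibition of thallium flux through KCNK3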
Hits are given with their value; - = inactive; . = no result shown. Sampled rows, rich in hits. Any-hit rate of the full collection: about 4.1%.

SMILES	hERG rescue	KCNK9 inh	KCNQ1 pot	KCC2 mod	KCNQ1 block	KCNK3 block
COc1ccc(C)cc1NC(=O)c1cccc(-c2ccc(OC(C)=O)cc2)c1	-	-8.1	-	.	-	-
O=C(CCc1ccc(S(=O)(=O)N2CCOCC2)cc1)Nc1ccc(F)cc1[N+](=O)[O-]	.	.	.	.	.	-
Cc1ccnc2nc(C(=O)OCC(=O)Nc3ccc([N+](=O)[O-])cc3Br)nn12	.	.	.	.	.	-
Cc1ccccc1CC(=O)NC1CCN(Cc2ccccc2)CC1	8.2	-	-	.	-	-
CC(C)CC(NC(=O)c1ccc(Cl)cc1)C(=O)OCC(=O)c1ccc2c(c1)NC(=O)CO2 (stereo not given)	-	-	13	-	-	-
CC(Oc1ccc(Cl)cc1)C(=O)Nc1sccc1C(N)=O (stereo not given)	6.6	-	-	-	-	-
COc1ccc(C2CC(c3cccs3)=NN2C(=O)CSc2nc3c(cnn3-c3ccccc3)c(=O)[nH]2)cc1 (stereo not given)	-	-	-	-	6	-
Cc1ccc(C)c(NC(=O)CN(C)C(=O)c2ccccc2Cc2ccccc2)c1	-	-	-	.	-	-
CCOc1ccc(N=Cc2ccccc2O)cc1	.	.	.	.	.	-
O=C1NC(=S)S/C1=C/c1ccc(N2CCOCC2)o1	-	-	-	-7.72	-	-
Cc1nnc(Sc2cc(NCCCO)c([N+](=O)[O-])c3nonc23)s1	-	-7.2	-	-	10	-
O=C(NNC(=O)c1ccccc1O)c1ccc(NS(=O)(=O)c2ccc(F)c(F)c2)cc1	-	-	-	.	6	-
CCCCn1nc(C(=O)NCC(c2cccs2)N2CCOCC2)c2ccccc2c1=O (stereo not given)	.	.	.	.	.	-
Cc1ccc(S(=O)(=O)/C(C#N)=C/c2c(N3CCN(Cc4ccccc4)CC3)nc3ccccn3c2=O)cc1	-	-	-	.	-	-10.7
CC(C)c1nnc(SCC(=O)Nc2ccc3c(c2)OCCO3)n1C	-	-	-	.	-	-
CCN1C(=O)/C(=C2\SC(=S)N(NC(=O)c3ccccc3O)C2=O)c2ccccc21	-	-	-	-	10	-
COc1ccc2ccccc2c1C1CC(=O)N2CN(Cc3ccco3)CSC2=C1C#N (stereo not given)	-	-	-	-	7	-
CC(C)CN(C(=O)CCCOc1ccc(Cl)cc1Cl)c1c(N)n(Cc2ccccc2)c(=O)[nH]c1=O	-	-	-	.	-	-
Cc1cccc(N2CCN(C(=O)C(Cc3ccccc3)NC(N)=O)CC2)c1C (stereo not given)	-	-	-	.	-	-
CC(C)(C)n1nnnc1C(c1ccncc1)N1CCN(c2ccc(O)cc2)CC1 (stereo not given)	-	-	-	.	-	-
O=C(CNC(=O)c1sc2ccccc2c1Cl)OCc1ccccc1	-	-	-	.	-	-
O=C(NC(=S)NCC1COc2ccccc2O1)c1ccccc1 (stereo not given)	-	-	-	4.33	-	-
CC12CCC(=O)N1C(C(=O)Nc1ccc(SC(F)F)cc1)CS2 (stereo not given)	-	-	-	.	-	-
Cc1ccccc1NCC(=O)N/N=C/c1c(C)c(C(=O)c2ccc(Cl)cc2)n2ccccc12	-	-	-	-	7	-
CO/N=C\Cc1oc(=O)c(NC(=O)c2ccccc2)cc1C(=O)OC	-	-	-	-	-	-
SMILES	hERG rescue	KCNK9 inh	KCNQ1 pot	KCC2 mod	KCNQ1 block	KCNK3 block
Cc1ccc(C(=O)N2CCc3ccccc32)cc1[N+](=O)[O-]	-	-	-	.	-	-
Cc1cc(OCC(=O)N(C)Cc2ccccc2)ccc1Br	-	-7.28	-	.	-	-
Cc1ccc(OCCSc2nc(NC(C)C)nc(NC(C)C)n2)cc1	-	-	-	-	6	-
O=C(Nc1ccccn1)c1cc(-c2cccnc2)nc2ccc(Br)cc12	-	-6.93	-	-	-	-
CCOC(=O)CNc1ncc(C(F)(F)F)cc1Cl	-	-	-	-	-	-
CC1CN(C(=S)NC(=O)c2ccc(Cl)cc2)CC(C)O1 (stereo not given)	6.4	-	-	.	-	-
COc1ccccc1/C=C1\SC(=S)N(CCC(=O)Nc2nnc(C)s2)C1=O	-	-	-	.	-	-
